Most compounds without a hit are left out; they make up all but 2.3% or so of the library.
TRPC4 PAM: allosteric potentiators of mouse TRPC4 channel; Q9QUQ5; HEK293 TRPC4beta/mu-opioid, DAMGO EC20, Fluo-4 Ca2+ flux; active compounds read high; B-score at 10 µM; 310,000 tested, 0.42% active; AID 2227;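 active means B-score of calcium response area above 5 SD of library B-scores, with initial fluorescence ratio within 5 SD of library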;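 further: B-score of integrated fluorescence ratio over time as area under calcium response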
TRPC4 inh: TRPC4 (mouse) channel inhibition; HEK293 TRPC4beta/mu-opioid, DAMGO-evoked Fluo4 calcium flux; active compounds read low; B-score at 10 µM; 300,000 tested, 0.39% active;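 active means B-score over 3 SD under the library average, no early fluorescence shift, positive overall ratio signal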
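Assay system – HEK293 line stably carrying TRPC4beta and mu-opioid receptor · Doses – single dose · Detection – Fluo4 calcium-dye fluorescence, kinetic read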
TRPC6 inhibitor: blocks the mouse TRPC6 cation channel | 310,000 tested, 1.1% active | B-score at 10 µM | Q61143 | AID 2553 | HEK293-TRPC6, membrane potential dye, ACh-evoked depolarization; active compounds read low;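 active means B-score under library mean minus 3 SD, initial fluorescence not abnormally high, positive integrated signal ratio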;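 further: B-score derived from integrated fluorescence ratio over the kinetic read; more negative B-score means stronger inhibition of depolarization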
Target sequence (Q61143 whole entry, looked up): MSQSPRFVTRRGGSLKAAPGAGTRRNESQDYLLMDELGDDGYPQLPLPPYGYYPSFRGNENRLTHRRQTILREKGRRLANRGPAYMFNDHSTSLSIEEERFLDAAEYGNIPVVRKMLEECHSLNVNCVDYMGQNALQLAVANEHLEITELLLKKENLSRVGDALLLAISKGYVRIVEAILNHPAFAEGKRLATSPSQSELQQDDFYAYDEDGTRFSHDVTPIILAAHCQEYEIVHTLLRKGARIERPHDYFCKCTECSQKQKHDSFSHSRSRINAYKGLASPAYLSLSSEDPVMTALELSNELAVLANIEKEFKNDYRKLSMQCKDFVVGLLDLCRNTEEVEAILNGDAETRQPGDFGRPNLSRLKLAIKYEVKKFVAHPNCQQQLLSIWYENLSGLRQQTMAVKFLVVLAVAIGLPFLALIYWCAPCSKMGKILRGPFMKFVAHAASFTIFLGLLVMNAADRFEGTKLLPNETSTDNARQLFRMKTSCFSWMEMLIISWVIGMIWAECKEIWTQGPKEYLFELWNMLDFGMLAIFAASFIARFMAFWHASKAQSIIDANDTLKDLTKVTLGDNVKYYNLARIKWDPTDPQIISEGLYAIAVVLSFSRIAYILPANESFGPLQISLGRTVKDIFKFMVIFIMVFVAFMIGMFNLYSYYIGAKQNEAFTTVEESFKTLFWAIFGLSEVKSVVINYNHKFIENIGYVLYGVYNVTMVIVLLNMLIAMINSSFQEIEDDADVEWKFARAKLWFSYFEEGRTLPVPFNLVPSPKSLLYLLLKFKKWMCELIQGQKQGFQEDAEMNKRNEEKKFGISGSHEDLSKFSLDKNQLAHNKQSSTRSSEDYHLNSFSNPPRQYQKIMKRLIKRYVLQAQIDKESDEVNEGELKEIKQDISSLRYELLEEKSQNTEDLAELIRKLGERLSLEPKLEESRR
TRPC6 act: activates the mouse TRPC6 cation channel; Q61143; HEK293-TRPC6 membrane potential dye fluorescence; active compounds read high; B-score at 10 µM; 310,000 tested, 0.13% active;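 active means B-score of the integrated fluorescence ratio above library mean plus 3 SD, and starting fluorescence ratio within library mean plus 5 SD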;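 further: higher score means more depolarization so channel activation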
TRPC4 agonist: activators of mouse TRPC4 channel; AID 2237; Q9QUQ5; 310,000 tested, 0.49% active; HEK293 TRPC4beta/mu-opioid, Fluo4 calcium fluorescence; active compounds read high; B-score at 10 µM;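 active means B-score above 5 SD of library B-scores, and initial fluorescence ratio not above library mean plus 5 SD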;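 further: positive B-score marks a calcium rise read as TRPC4 activation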
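Assay system – TRPC4beta and mu-opioid receptor HEK293 stable cells · Measured by – Fluo4 fluorescence, kinetic · Schedule – dye loading 45 min room temperature, 110 s kinetic read · Read-out – B-scored integrated calcium fluorescence ratio · Controls – buffer and maximal DAMGO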
HEK293 TRPC6 ctr: counter-screen for TRPC6 modulators: effect in parental HEK293 cells. shares compounds with TRPC6 inhibitor. membrane potential dye fluorescence. membrane potential signal change, % at 10 µM. 2,400 tested, 51% active;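 active means membrane potential signal moves up or down beyond 5 SD from buffer-only wells, on both duplicate plates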
HEK293 MPD ctr 2: second counter-screen for TRPC6 modulators: effect in parental HEK293 cells; shares compounds with TRPC6 inhibitor; membrane potential dye fluorescence; after compound, maximal acetylcholine stimulation; inhibition, % at 10 µM; 2,400 tested, 14% active;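 active means membrane potential signal drops by more than 5 SD from the mean control signal, in both duplicate plates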;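 further: plate controls were acetylcholine ECmax control wells for no effect and buffer only wells for full effect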
TRPC4 ctr mod: tests whether TRPC6 modulators also affect mouse TRPC4 | shares compounds with TRPC6 inhibitor | HEK293 TRPC4/mu-opioid, membrane potential fluorescence | percent change from control (negative = decrease, positive = increase), % at 10 µM | 2,400 tested, 69% active;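 active means membrane potential signal moved up or down beyond 5 SD of buffer control wells, in both duplicate plates, actives on both sides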;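 further: plate controls were assay buffer wells for no effect and DAMGO maximal-effect wells for full effect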
TRPC4/MOR inh 2: second selectivity test of TRPC6 modulators against mouse TRPC4 | shares compounds with TRPC6 inhibitor | HEK293 TRPC4/mu-opioid, membrane potential dye fluorescence; stimulated with maximal-effect DAMGO | AID 488928 | inhibition, % at 10 µM | 2,400 tested, 55% active;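 active means drop in membrane potential signal beyond 5 SD of the control wells in both duplicate plates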;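 further: TRPC4 counter screen for TRPC6 hits run under conditions tuned for TRPC6 not TRPC4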
TRPC6 inh conf: confirmation of mouse TRPC6 inhibitors. AID 488960. shares compounds with TRPC6 inhibitor. 3,300 tested, 43% active. HEK293-TRPC6, membrane potential dye, ACh-evoked depolarization. inhibition, % at 10 µM;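 active means fluorescence ratio falls more than 5 SD below the full-stimulation control mean, in both duplicate runs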;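 further: integrated fluorescence ratio of peak minus minimum over baseline after agonist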
TRPC6 act confirm: confirmation of mouse TRPC6 activators; shares compounds with TRPC6 inhibitor; HEK293-TRPC6 membrane potential dye fluorescence, FDSS; activation, % at 10 µM; 2,800 tested, 11% active; AID 488961;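 active means ratio signal rise beyond 5 SD above unstimulated control wells' mean, seen in both duplicate runs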;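 further: plate controls were buffer EC0 wells for no effect and acetylcholine ECmax response for full effect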
* marks the source's active call; other numbers are inactive results.

Results for CC(=O)Nc1ccc2c(c1)ncn2-c1ccc(C)cc1 ?
TRPC4 PAM: inactive; TRPC4 inh: inactive; TRPC6 inhibitor: -5.5*; TRPC6 act: inactive; TRPC4 agonist: inactive; HEK293 TRPC6 ctr: inactive; HEK293 MPD ctr 2: inactive; TRPC4 ctr mod: inactive; TRPC4/MOR inh 2: inactive; TRPC6 inh conf: inactive; TRPC6 act confirm: inactive

How did CNC(=O)c1ccccc1NC(=O)C1CC(=O)N(c2ccc(OC)cc2)C1 (stereo unspecified) do in these assays?
TRPC4 PAM: inactive; TRPC4 inh: inactive; TRPC6 inhibitor: inactive; TRPC6 act: inactive; TRPC4 agonist: inactive

Results for COC(=O)c1ccccc1NC(=O)CN1CCC(NC(=O)c2ccc(C)cc2)CC1 ?
TRPC4 PAM: inactive; TRPC4 inh: inactive; TRPC6 inhibitor: inactive; TRPC6 act: inactive; TRPC4 agonist: inactive

Results for CCOc1ccccc1CSc1nc2ccccc2[nH]1 ?
TRPC4 PAM: inactive; TRPC4 inh: inactive; TRPC6 inhibitor: -5.8*; TRPC6 act: inactive; TRPC4 agonist: inactive; HEK293 TRPC6 ctr: inactive; HEK293 MPD ctr 2: inactive; TRPC4 ctr mod: inactive; TRPC4/MOR inh 2: inactive; TRPC6 inh conf: inactive; TRPC6 act confirm: inactive

Results for O=C(/C=C/c1nc2ccccc2s1)N1CCCCCC1 ?
TRPC4 PAM: inactive; TRPC4 inh: inactive; TRPC6 inhibitor: inactive; TRPC6 act: inactive; TRPC4 agonist: inactive

How did O=C(NN=C1CCCC1)c1ccccc1[N+](=O)[O-] do in these assays?
TRPC4 PAM: inactive; TRPC4 inh: inactive; TRPC6 inhibitor: -5.6*; TRPC6 act: inactive; TRPC4 agonist: inactive; HEK293 TRPC6 ctr: inactive; HEK293 MPD ctr 2: inactive; TRPC4 ctr mod: 8.0%*; TRPC4/MOR inh 2: inactive; TRPC6 inh conf: inactive; TRPC6 act confirm: inactive

How did COc1ccc(NC(=O)c2cccc(N3C(=O)C4CC=C(C)CC4C3=O)c2)c(OC)c1 (stereo unspecified) do in these assays?
TRPC4 PAM: inactive; TRPC4 inh: -6*; TRPC6 inhibitor: inactive; TRPC6 act: inactive; TRPC4 agonist: inactive

Results for O=C(CN(Cc1ccco1)C(=O)CNS(=O)(=O)c1ccc(F)cc1)NCCc1ccccc1 ?
TRPC4 PAM: inactive; TRPC4 inh: inactive; TRPC6 inhibitor: -5.3*; TRPC6 act: inactive; TRPC4 agonist: inactive; HEK293 TRPC6 ctr: inactive; HEK293 MPD ctr 2: inactive; TRPC4 ctr mod: 12%*; TRPC4/MOR inh 2: inactive; TRPC6 inh conf: inactive; TRPC6 act confirm: inactive

Source: PubChem BioAssay
